# Measured values from different studies.
# Protocols differ between the studies behind these lines.
# Target: cGMP-dependent protein kinase 2 (PRKG2, Homo sapiens, UniProt Q13237)
# One construct used (Q13237 1-762): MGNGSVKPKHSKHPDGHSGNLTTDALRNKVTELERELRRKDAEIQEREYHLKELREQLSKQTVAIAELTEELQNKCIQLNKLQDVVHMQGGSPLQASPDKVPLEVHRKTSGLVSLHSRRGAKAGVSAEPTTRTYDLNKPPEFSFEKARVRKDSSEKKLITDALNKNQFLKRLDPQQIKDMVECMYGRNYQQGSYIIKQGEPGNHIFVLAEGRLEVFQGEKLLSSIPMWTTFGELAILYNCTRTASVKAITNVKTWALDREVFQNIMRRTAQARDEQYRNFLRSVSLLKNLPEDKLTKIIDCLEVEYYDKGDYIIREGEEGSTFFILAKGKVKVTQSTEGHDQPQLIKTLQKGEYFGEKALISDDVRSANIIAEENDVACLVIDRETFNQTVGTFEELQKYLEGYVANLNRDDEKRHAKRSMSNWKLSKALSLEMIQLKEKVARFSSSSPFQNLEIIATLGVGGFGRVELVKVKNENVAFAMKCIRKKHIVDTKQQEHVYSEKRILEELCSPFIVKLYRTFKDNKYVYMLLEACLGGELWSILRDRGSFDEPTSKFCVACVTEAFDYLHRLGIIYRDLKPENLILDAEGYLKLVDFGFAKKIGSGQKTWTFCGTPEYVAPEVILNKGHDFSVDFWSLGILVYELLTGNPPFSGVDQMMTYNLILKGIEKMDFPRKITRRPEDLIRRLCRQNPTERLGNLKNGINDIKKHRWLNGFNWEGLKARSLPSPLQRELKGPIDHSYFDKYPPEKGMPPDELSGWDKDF
SMILES,assay,conditions,endpoint,value
Cn1cncc1[C@](O)(COc1ccc(C#N)cc1-c1ccc(OC(F)(F)F)cc1)c1ccc(C#N)cc1,"cell-free assay, competition with immobilised ligand",1 µM,remaining binding,100%
Nc1ncc(-c2nc(N3CCOCC3)nc(N3CCOCC3)n2)c(C(F)F)n1,"binding, competition with immobilised ligand",10 µM,remaining binding,90%
O=c1[nH]c2ccccc2n1C1CCN(Cc2ccc(-c3[nH]c4cc5ncnc5cc4nc3-c3ccccc3)cc2)CC1,cell-free assay,0.5 µM,remaining signal,96.8%
Cn1cc(-c2cc(F)cc(N3CCn4c(cc5c4CCCC5)C3=O)c2CO)cc(Nc2ccc(N3CCN(C4COC4)CC3)cn2)c1=O,"enzyme activity, inhibitor",0.1 µM,inhibition,11%
Cc1nn(C)cc1-c1nc2c(N3CCN(Cc4ccc(Cl)cc4)CC3)c(Cl)cnc2[nH]1,"binding, competition with immobilised ligand",1 µM,remaining binding,92%
COc1ncccc1-c1cnn2ccc(N3CCN(C(=O)OC(C)C)CC3)nc12,"binding, competition with immobilised ligand",1 µM,remaining binding,88%
CC(C)(C)c1cc(C=C(C#N)C#N)cc(Br)c1O,"enzyme activity, inhibitor",0.5 µM,remaining activity,87.6%
N#CC1(c2ccccn2)CCN(Cc2cc(C(=O)O)c(=O)n3ccccc23)CC1,"cell-free assay, competition with immobilised ligand",1 µM,remaining binding,95%
Cn1cc(-c2cccc(N3CCc4c(sc5c4CC(C)(C)C5)C3=O)c2CO)cc(Nc2ccncn2)c1=O,"enzyme activity, inhibitor",1 µM,inhibition,2%
